pIC50: −log10 of the molar value. Active and inactive are the calls of the source. No cut-off for these calls is given here.
Columns and labels:
[1] = target: T1, Ephrin type-B receptor 4 (Homo sapiens) (UniProt P54760); test: Inhibition of EphB4 at 30 uM in presence of 30 uM ATP
T1 sequence (whole entry): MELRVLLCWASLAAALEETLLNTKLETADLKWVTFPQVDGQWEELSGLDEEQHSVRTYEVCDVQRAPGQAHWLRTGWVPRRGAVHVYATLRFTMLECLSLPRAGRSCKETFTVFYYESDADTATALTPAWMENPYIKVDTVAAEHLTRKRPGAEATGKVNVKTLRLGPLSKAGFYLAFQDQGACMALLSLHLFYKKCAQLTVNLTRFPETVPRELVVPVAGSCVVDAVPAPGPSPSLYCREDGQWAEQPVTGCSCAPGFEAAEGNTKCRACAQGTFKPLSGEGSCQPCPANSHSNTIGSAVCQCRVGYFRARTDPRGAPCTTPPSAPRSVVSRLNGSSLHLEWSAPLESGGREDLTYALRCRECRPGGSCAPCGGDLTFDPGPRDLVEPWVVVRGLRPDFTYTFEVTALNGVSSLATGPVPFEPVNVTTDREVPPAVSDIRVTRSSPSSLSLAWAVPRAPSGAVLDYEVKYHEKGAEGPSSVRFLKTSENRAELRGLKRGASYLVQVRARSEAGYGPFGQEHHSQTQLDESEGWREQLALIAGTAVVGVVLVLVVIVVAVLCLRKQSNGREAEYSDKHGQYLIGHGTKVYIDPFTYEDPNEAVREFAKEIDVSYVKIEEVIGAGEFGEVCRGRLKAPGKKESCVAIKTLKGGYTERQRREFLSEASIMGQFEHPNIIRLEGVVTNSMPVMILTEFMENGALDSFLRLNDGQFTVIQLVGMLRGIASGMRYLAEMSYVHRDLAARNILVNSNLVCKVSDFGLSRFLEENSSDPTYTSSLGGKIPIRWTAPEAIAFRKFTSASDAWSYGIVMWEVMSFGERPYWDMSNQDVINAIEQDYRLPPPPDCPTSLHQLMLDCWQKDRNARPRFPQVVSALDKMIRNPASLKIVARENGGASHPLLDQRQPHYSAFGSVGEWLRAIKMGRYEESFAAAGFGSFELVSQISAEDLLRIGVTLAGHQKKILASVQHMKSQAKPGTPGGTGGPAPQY
Procedure, shortened: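 EphB4 kinase, FRET enzymatic assay run in house with a commercial EphB4 assay kit. ATP at 30 μM, compound at 30 μM. Read-out is percent inhibition at that single concentration.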

[2] = target: Tyrosine-protein kinase Lck (Homo sapiens, UniProt P06239); test: Inhibition of recombinant Lck catalytic domain in presence of 1 uM radiolabeled ATP
Procedure, shortened: (§1)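 Radiometric enzymatic assay run by a contract lab (Reaction Biology) on the recombinant catalytic domain of each kinase, with radiolabeled ATP at 1 μM. IC50 taken from a 10-dose response.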

[3] = target: Tyrosine-protein kinase ABL1 (Homo sapiens, UniProt P00519); test: Inhibition of recombinant Abl1 catalytic domain in presence of 1 uM radiolabeled ATP; procedure, shortened: as §1
Ephrin type-B receptor 4 [4] = target: T2, Ephrin type-B receptor 4 (Homo sapiens, UniProt P54760); test: Inhibition of human full length EphB4 expressed in MEF cells assessed as inhibition of human ephrin B2/FC chimera-stimulated receptor autophosphorylation; format: cell-based
T2 sequence (P54760 whole entry): T1 sequence (whole entry)
Procedure, shortened: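 Cellular EphB4 phosphorylation assay run by a contract lab (ProQinase) in murine embryonal fibroblasts (MEF) expressing exogenous full-length human EphB4. Cells were stimulated 2 h with human Ephrin-B2/Fc chimera to induce receptor tyrosine autophosphorylation. Read-out is inhibition of that autophosphorylation.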

[5] = target: Epidermal growth factor receptor (Homo sapiens, UniProt P00533); test: Inhibition of recombinant EGFR catalytic domain in presence of 1 uM radiolabeled ATP; procedure, shortened: as §1
[6] = target: Proto-oncogene tyrosine-protein kinase Src (Homo sapiens, UniProt P12931); test: Inhibition of recombinant Src catalytic domain in presence of 1 uM radiolabeled ATP; procedure, shortened: as §1
Ephrin type-B receptor 4 [7] = target: T2, Ephrin type-B receptor 4; test: Inhibition of EphB4 in presence of 1 uM radiolabeled ATP; procedure, shortened: as §1
Ephrin type-B receptor 4 [8] = target: T2, Ephrin type-B receptor 4; test: Inhibition of EphB4 by FRET assay in presence of 30 uM ATP
Procedure, shortened: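 In-house FRET enzymatic assay of EphB4 using a commercial EphB4 kit, ATP 30 μM. IC50 derived from concentration-response.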

[9] = target: Insulin-like growth factor 1 receptor (Homo sapiens) (UniProt P08069); test: Inhibition of recombinant IGF1R catalytic domain in presence of 1 uM radiolabeled ATP; procedure, shortened: as §1
Sequence of Insulin-like growth factor 1 receptor (Homo sapiens) (P08069 31-736 limits assumed): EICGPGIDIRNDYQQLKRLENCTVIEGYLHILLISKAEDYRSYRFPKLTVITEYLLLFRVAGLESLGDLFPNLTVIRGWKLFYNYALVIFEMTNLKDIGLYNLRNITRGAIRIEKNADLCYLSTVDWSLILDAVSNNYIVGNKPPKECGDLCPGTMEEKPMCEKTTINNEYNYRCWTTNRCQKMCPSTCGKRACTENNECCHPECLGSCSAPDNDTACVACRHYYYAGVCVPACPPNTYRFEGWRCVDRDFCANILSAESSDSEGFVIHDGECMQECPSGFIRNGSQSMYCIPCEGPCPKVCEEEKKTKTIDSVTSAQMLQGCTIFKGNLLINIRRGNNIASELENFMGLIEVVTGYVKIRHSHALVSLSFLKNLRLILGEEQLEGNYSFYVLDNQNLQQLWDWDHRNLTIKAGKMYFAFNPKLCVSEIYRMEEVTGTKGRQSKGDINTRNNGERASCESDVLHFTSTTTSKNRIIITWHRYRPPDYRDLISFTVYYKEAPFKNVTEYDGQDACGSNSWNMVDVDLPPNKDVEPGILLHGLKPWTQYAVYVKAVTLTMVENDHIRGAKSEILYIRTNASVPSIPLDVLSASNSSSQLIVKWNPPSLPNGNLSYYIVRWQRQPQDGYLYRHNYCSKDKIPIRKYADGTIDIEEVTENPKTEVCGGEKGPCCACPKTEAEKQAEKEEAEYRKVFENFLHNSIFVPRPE
Sequence of Insulin-like growth factor 1 receptor (Homo sapiens) (P08069 741-1367 limits assumed): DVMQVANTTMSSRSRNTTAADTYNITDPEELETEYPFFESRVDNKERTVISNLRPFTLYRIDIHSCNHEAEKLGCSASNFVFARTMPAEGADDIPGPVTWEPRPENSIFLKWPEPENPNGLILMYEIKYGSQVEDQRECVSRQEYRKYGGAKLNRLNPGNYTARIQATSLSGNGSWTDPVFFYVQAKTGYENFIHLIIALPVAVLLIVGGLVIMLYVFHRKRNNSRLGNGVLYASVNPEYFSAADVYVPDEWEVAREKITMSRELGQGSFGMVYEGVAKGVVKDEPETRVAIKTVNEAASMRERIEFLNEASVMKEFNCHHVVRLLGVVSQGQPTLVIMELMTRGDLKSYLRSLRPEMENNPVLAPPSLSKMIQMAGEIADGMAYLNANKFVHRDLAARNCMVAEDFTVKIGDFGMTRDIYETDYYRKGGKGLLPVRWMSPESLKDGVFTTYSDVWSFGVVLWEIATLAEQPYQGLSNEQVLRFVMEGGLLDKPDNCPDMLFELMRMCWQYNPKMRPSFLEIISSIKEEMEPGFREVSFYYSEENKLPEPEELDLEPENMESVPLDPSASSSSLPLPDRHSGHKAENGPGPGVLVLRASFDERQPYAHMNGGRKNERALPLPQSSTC

Sequence of Tyrosine-protein kinase Lck (P06239 whole entry, the tested form may be a part): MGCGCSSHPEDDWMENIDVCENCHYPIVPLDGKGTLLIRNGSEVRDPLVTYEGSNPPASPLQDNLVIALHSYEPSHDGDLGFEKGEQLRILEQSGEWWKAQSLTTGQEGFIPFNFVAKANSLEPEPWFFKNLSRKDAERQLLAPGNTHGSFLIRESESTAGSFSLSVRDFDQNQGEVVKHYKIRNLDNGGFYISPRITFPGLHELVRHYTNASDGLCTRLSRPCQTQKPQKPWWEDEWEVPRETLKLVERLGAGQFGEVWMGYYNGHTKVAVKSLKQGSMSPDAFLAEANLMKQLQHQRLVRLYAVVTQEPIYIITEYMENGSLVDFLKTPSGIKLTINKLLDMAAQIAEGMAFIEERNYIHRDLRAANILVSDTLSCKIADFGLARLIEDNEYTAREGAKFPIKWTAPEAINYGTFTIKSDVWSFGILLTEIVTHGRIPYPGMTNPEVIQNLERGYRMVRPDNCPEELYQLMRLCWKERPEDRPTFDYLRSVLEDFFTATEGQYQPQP
Sequence of Proto-oncogene tyrosine-protein kinase Src (P12931 2-536 limits assumed): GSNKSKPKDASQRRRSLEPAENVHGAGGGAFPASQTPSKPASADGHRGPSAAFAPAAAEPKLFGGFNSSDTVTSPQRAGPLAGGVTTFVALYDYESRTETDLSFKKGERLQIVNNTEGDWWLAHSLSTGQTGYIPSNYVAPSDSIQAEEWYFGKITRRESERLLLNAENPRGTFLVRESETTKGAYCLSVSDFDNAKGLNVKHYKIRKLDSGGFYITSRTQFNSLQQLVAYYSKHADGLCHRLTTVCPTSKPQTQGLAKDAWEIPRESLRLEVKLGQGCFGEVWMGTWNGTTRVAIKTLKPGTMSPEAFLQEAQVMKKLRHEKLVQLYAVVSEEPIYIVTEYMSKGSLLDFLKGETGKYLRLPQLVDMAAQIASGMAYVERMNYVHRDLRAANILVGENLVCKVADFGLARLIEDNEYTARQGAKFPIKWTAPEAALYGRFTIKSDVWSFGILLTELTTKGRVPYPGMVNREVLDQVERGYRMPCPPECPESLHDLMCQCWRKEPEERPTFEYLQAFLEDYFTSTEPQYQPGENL
Sequence of Epidermal growth factor receptor (P00533 whole entry, the tested form may be a part): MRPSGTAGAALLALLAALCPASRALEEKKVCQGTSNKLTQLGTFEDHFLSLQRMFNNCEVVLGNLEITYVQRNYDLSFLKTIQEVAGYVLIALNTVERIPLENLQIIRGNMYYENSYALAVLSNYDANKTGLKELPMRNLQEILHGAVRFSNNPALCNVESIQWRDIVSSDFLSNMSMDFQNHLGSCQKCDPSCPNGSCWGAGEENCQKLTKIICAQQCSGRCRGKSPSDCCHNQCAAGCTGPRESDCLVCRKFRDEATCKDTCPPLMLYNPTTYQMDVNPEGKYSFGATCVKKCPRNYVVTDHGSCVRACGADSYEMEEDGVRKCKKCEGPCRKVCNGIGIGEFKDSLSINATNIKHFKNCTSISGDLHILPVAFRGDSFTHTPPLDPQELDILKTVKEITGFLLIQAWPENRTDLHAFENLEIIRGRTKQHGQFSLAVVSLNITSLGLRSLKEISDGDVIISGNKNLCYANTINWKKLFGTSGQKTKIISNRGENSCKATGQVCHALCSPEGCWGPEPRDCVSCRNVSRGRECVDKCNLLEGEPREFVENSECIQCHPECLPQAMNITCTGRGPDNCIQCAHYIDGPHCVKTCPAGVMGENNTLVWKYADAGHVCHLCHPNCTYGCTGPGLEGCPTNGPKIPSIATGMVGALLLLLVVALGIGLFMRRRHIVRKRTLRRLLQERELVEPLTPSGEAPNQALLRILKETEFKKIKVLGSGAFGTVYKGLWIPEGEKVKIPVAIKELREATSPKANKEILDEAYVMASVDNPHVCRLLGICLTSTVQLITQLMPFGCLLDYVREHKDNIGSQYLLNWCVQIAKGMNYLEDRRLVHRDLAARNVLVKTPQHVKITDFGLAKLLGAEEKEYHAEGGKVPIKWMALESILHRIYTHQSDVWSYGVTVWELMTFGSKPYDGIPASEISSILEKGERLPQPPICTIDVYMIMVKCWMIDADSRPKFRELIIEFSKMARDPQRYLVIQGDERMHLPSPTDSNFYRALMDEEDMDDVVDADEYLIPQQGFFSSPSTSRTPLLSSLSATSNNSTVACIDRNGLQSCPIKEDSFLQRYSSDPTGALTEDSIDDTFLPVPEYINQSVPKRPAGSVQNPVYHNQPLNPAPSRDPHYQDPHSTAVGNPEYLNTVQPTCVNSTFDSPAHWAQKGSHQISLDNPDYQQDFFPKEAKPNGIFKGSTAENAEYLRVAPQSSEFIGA
Sequence of Tyrosine-protein kinase ABL1 (P00519 whole entry, the tested form may be a part): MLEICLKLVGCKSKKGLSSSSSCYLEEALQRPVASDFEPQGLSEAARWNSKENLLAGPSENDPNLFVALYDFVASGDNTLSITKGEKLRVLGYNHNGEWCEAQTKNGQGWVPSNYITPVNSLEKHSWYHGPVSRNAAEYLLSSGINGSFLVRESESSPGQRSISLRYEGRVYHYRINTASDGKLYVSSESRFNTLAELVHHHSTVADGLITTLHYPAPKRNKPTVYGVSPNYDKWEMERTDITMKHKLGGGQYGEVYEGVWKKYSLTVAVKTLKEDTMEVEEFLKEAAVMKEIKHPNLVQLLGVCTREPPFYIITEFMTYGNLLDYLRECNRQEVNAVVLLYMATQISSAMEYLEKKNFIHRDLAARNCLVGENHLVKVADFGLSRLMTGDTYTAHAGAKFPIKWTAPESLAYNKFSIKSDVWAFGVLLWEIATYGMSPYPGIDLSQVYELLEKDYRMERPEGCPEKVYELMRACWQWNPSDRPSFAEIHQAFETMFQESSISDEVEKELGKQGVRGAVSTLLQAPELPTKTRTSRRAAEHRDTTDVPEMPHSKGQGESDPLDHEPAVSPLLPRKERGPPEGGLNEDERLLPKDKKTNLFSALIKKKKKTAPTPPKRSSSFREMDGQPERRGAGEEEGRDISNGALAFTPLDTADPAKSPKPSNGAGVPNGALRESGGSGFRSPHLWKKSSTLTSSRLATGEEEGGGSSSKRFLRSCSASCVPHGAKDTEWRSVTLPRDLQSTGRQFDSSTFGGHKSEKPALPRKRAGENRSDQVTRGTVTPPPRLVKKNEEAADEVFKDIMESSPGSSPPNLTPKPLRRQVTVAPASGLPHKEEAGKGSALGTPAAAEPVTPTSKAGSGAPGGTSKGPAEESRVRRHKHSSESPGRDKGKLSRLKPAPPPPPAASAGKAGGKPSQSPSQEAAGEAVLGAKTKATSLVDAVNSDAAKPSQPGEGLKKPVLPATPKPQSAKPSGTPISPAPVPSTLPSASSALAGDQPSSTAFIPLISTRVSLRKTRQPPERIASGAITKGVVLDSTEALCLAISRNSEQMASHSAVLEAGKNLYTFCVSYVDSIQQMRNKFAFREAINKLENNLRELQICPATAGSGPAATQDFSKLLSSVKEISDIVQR

An inhibition [1] of 37% was found for `COc1ccc(-n2c(=O)c3c(c4c(N)ncnc42)CCCC3)cc1` in this work.

An inhibition [1] of 5% was found for `COc1ccccc1-n1c(=O)c2c(c3c(N)ncnc31)CCCC2` in this work.

A pIC50 [2] of 5.86, a pIC50 [3] of 6.06 and a pIC50 (Ephrin type-B receptor 4 [4]) of 6.03 were found for `Cc1ccc(O)cc1-n1c(=O)c2c(c3c(N)ncnc31)CCCC2` in this work. The pIC50 [5] was 5.79, the pIC50 [6] was 6.47 and the pIC50 (Ephrin type-B receptor 4 [7]) was 6.80. The pIC50 (Ephrin type-B receptor 4 [8]) was 6.52 and the inhibition [9] was “inactive”.

An inhibition [1] of 48% and a pIC50 (Ephrin type-B receptor 4 [7]) of 5.08 were found for `Cc1ccccc1-n1c(=O)c2c(c3c(N)ncnc31)CCCC2` in this work.

An inhibition [1] of 38% and a pIC50 (Ephrin type-B receptor 4 [7]) of 4.84 were found for `COc1cccc(-n2c(=O)c3c(c4c(N)ncnc42)CC(C)(C)OC3)c1` in this work.

An inhibition [1] of 75%, a pIC50 (Ephrin type-B receptor 4 [7]) of 5.28 and a pIC50 (Ephrin type-B receptor 4 [8]) of 5.03 were found for `COc1cccc(-n2c(=O)c3c(c4c(N)ncnc42)CCCC3)c1` in this work.

An inhibition [1] of 0% was found for `COc1ccccc1-n1c(=O)c2c(c3c(N)ncnc31)CC(C)(C)OC2` in this work.

Source: ChEMBL document CHEMBL2150975, “Discovery of a novel chemotype of tyrosine kinase inhibitors by fragment-based docking and molecular dynamics” (ACS Med Chem Lett, 2012)
